pIC50: −log10 of the molar value.
Key:
Prostacyclin receptor [1] = molecular target: T1, Prostacyclin receptor (Homo sapiens, UniProt P43119); test: Displacement of [3H]iloprost from IP receptor in human platelet membrane; type: cell membranes
Summary of the method: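 Filter binding with 0.01 μM [3H]-iloprost and 50 μg human platelet membranes. Incubated 1 h at room temperature in 20 mM Hepes, 5 mM MgCl2, pH 7.4, with or without compound. Compound serially diluted in DMSO, final DMSO 1–10%. Filtered, washed twice with PBS, counted by scintillation.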

Prostacyclin receptor [2] = molecular target: T1, Prostacyclin receptor; test: Antagonist activity at human IP receptor in HEL 92.1.7 cells assessed as inhibition of iloprost-induced cAMP production; type: functional, cell-based
Summary of the method: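 HEL 92.1.7 cells cultured in RPMI with 10% FBS, 10 mM Hepes, 1 mM sodium pyruvate, penicillin/streptomycin. 5000 cells preincubated 15 min at 37 °C with compound in 5 mM Hepes, 0.05% BSA buffer. Stimulated with 0.01 μM iloprost for 15 min at 37 °C. cAMP read by LANCE TR-FRET kit. Data normalized to max/min controls; IC50 from curve fit.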

[3] = Metabolic stability in human liver microsomes after 30 mins; type: ADME, Microsome; conditions: read-out: Stability
Summary of the method: (§1)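 Human or rat liver microsomes, […], incubated 30 min with compound; percent parent remaining.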

[4] = Metabolic stability in rat liver microsome after 30 mins; type: ADME; conditions: liver microsomes, read-out: Stability; summary of the method: as §1
Cytochrome P450 1A2 = molecular target: T2, Cytochrome P450 1A2 (Homo sapiens, UniProt P05177); test: Inhibition of CYP1A2; type: ADME
T2 sequence (P05177 whole entry): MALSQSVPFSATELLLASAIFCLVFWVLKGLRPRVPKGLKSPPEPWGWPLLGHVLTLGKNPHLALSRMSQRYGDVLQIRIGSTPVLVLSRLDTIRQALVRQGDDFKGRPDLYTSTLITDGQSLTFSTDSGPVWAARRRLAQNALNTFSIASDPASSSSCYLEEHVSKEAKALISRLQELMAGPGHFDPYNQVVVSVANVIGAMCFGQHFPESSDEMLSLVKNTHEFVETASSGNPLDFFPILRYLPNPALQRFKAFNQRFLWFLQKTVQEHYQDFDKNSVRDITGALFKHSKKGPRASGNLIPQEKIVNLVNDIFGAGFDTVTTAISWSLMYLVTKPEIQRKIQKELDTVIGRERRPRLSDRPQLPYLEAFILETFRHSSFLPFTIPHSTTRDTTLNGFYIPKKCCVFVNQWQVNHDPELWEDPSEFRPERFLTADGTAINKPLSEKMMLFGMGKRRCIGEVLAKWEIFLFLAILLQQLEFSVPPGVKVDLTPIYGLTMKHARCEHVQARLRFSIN

Cytochrome P450 2D6 = Cytochrome P450 2D6 (Homo sapiens, UniProt P10635); test: Inhibition of CYP2D6; type: ADME
Chain of Cytochrome P450 2D6 (P10635 whole entry): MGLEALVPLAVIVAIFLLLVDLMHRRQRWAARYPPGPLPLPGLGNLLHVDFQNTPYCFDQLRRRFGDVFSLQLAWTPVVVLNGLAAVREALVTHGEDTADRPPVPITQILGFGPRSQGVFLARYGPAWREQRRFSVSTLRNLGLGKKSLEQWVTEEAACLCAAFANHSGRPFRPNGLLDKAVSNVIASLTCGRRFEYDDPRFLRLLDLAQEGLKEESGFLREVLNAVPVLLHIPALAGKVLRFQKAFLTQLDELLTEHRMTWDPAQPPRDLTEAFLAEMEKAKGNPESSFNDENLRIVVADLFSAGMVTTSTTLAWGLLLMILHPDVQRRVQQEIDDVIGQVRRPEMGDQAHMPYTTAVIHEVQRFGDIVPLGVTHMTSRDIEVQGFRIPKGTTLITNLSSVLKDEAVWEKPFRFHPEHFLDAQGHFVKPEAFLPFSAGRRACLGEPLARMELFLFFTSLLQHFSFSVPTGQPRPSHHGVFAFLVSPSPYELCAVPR

Cytochrome P450 2C9 = Cytochrome P450 2C9 (Homo sapiens, UniProt P11712); test: Inhibition of CYP2C9; type: ADME
Chain of Cytochrome P450 2C9 (P11712 whole entry): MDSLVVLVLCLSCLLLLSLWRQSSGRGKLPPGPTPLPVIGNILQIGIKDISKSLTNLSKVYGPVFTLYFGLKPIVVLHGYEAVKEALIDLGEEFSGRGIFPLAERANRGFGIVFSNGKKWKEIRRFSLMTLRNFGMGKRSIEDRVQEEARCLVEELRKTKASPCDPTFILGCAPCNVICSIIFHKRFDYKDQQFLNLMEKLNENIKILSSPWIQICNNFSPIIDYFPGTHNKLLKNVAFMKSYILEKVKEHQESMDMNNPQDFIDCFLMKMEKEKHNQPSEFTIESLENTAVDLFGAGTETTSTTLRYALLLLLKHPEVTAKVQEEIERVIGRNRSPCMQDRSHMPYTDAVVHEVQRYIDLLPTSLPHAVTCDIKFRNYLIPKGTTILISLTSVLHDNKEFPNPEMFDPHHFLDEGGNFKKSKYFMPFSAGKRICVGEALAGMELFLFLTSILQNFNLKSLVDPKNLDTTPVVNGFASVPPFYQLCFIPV

hERG (KCNH2) = hERG (KCNH2) (Homo sapiens, UniProt Q12809); test: Inhibition of hERG at 20 uM by rubidium efflux assay; type: toxicity
Chain of hERG (KCNH2) (Q12809 whole entry): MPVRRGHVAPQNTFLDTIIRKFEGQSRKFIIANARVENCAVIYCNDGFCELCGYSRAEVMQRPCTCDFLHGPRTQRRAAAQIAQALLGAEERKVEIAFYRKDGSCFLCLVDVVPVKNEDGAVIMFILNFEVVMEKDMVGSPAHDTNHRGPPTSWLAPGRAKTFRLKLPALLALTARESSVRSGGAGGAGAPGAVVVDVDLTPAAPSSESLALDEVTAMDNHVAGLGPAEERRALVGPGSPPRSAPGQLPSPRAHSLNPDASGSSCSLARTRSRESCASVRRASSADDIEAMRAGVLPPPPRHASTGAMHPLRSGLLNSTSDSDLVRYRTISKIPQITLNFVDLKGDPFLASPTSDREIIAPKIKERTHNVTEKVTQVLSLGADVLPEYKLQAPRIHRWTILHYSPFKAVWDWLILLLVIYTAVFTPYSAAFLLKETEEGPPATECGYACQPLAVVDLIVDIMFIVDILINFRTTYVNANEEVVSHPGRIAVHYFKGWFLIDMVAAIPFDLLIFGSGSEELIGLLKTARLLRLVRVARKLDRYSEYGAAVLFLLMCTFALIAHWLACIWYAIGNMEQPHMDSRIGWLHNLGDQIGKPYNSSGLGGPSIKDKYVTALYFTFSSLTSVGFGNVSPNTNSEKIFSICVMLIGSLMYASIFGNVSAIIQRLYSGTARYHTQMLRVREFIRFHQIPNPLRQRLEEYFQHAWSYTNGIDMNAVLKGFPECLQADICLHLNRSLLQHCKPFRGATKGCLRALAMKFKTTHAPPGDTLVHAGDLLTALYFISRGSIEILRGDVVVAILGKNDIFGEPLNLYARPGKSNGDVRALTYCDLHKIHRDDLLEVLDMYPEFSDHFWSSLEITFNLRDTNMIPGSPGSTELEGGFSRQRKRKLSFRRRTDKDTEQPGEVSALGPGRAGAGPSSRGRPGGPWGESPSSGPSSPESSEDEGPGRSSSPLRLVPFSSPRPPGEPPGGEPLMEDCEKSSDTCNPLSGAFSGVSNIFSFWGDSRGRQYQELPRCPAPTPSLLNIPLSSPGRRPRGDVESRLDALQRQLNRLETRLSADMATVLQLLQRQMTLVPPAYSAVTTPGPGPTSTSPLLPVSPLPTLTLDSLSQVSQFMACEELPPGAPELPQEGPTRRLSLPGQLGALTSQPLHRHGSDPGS

Cytochrome P450 3A4 = Cytochrome P450 3A4 (Homo sapiens, UniProt P08684); test: Inhibition of CYP3A4; type: ADME
Chain of Cytochrome P450 3A4 (P08684 whole entry): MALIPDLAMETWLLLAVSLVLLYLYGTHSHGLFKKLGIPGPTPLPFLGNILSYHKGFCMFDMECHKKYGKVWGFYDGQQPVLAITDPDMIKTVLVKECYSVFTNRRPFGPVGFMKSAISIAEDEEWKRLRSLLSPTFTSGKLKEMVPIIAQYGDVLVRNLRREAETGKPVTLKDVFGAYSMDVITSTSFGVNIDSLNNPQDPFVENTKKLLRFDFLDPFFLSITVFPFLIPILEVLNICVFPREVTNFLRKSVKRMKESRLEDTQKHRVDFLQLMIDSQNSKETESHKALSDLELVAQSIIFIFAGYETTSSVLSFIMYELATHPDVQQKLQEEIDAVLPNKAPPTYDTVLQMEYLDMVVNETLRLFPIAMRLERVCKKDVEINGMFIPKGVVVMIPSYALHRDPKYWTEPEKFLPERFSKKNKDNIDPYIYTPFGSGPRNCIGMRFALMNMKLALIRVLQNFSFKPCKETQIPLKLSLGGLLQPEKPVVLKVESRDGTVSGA

[5] = molecular target: Prostaglandin E2 receptor EP2 subtype (Homo sapiens, UniProt P43116); test: Inhibition of human recombinant EP2 receptor expressed in 293EBNA cells; type: cell-based
Chain of Prostaglandin E2 receptor EP2 subtype (P43116 whole entry): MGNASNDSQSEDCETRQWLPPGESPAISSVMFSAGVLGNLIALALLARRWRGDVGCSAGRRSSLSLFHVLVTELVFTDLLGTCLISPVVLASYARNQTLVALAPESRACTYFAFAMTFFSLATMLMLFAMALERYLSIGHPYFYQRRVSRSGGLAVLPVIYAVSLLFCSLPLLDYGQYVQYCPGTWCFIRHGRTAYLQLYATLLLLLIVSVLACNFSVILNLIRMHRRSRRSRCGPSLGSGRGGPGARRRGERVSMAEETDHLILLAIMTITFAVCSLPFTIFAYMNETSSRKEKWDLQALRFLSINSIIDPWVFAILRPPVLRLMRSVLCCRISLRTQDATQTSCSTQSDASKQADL

[6] = Apparent permeability across Caco-2 cells; type: ADME, cell-based; conditions: human
[7] = molecular target: Prostaglandin E2 receptor EP4 subtype (Homo sapiens, UniProt P35408); test: Inhibition of human recombinant EP4 receptor expressed in 293EBNA cells; type: cell-based
Chain of Prostaglandin E2 receptor EP4 subtype (P35408 whole entry): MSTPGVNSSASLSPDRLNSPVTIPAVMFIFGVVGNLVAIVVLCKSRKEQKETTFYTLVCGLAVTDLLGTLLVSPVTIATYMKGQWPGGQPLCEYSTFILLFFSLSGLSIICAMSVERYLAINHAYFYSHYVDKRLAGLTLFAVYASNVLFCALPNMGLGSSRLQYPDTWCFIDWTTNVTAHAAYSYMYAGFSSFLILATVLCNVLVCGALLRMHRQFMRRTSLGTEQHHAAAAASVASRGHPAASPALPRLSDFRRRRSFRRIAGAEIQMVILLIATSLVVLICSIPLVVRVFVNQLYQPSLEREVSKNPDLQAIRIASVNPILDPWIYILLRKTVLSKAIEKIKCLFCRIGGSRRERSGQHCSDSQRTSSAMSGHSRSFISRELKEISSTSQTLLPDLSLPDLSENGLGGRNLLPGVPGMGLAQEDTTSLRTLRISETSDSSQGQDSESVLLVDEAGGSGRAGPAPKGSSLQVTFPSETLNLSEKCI

Cytochrome P450 2C19 = Cytochrome P450 2C19 (Homo sapiens, UniProt P33261); test: Inhibition of CYP2C19; type: ADME
Chain of Cytochrome P450 2C19 (P33261 whole entry): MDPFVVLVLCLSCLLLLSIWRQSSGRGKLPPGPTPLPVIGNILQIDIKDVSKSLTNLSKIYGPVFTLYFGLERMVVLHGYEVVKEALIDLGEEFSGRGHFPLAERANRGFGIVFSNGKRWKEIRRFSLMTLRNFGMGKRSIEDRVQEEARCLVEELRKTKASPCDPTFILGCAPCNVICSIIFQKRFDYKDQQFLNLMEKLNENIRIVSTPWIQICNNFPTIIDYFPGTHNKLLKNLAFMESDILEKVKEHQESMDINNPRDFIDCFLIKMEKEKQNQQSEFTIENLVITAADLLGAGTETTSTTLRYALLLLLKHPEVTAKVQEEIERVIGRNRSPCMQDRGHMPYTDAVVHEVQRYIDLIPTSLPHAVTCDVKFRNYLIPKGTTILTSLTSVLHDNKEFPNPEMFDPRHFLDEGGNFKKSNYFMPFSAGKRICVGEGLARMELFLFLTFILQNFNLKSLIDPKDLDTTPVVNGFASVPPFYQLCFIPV

T1 sequence (P43119 whole entry): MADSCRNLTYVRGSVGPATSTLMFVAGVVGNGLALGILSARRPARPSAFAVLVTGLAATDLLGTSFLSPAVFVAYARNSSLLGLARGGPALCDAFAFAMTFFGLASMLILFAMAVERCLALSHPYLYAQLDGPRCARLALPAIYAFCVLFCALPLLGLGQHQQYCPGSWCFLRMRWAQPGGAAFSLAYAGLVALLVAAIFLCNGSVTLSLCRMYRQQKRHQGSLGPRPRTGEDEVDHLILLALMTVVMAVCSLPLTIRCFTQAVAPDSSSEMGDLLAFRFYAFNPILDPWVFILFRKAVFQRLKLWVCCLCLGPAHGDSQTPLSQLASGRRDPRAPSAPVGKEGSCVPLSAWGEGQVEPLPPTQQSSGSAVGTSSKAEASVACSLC

CC(=O)Nc1cccc(-c2ccc(Cc3ocnc3C(=O)N(C)C)cc2)c1
pIC50 (Prostacyclin receptor [1]): 4.91
pIC50 (Prostacyclin receptor [2]): 5.45

CC(=O)Nc1cccc(-c2ccc(Cc3ocnc3C(=O)NCCc3ccccc3)cc2)c1
pIC50 (Prostacyclin receptor [1]): 6.14
pIC50 (Prostacyclin receptor [2]): 6.86

CC(=O)Nc1cccc(-c2ccc(Cc3ocnc3C(=O)Nc3ccccc3)cc2)c1
pIC50 (Prostacyclin receptor [1]): 5.46
pIC50 (Prostacyclin receptor [2]): 6.08

CC(=O)Nc1cccc(-c2ccc(Cc3ocnc3C(=O)N(C)CCc3ccccc3)cc2)c1
pIC50 (Prostacyclin receptor [1]): 5.15
pIC50 (Prostacyclin receptor [2]): 5.67

CC(=O)Nc1cccc(-c2ccc(Cc3ocnc3C(=O)NC[C@H](C)c3ccccc3)cc2)c1
remaining at 0.5 h [3]: 12%
remaining at 0.5 h [4]: 11%
pIC50 (Prostacyclin receptor [1]): 7.28
pIC50 (Prostacyclin receptor [2]): 7.29

CC(=O)Nc1cccc(-c2ccc(Cc3ocnc3C(=O)NC[C@@H](C)c3ccccc3)cc2)c1
pIC50 (Prostacyclin receptor [1]): 6.04
pIC50 (Prostacyclin receptor [2]): 6.53

CC(=O)Nc1cccc(-c2ccc(Cc3ocnc3C(=O)N[C@H](Cc3ccccc3)C(=O)O)cc2)c1
pIC50 (Prostacyclin receptor [1]): 5.38
pIC50 (Prostacyclin receptor [2]): 6.08

CC(=O)Nc1cccc(-c2ccc(Cc3ocnc3C(=O)NCCc3ccccn3)cc2)c1
pIC50 (Prostacyclin receptor [1]): 5.12
pIC50 (Prostacyclin receptor [2]): 6.00

CC(=O)Nc1cccc(-c2ccc(Cc3ocnc3C(=O)NCCc3ccncc3)cc2)c1
pIC50 (Prostacyclin receptor [1]): 5.33
pIC50 (Prostacyclin receptor [2]): 6.32

CC(=O)Nc1cccc(-c2ccc(Cc3ocnc3C(=O)NCc3ccccc3)cc2)c1
remaining at 0.5 h [3]: 63%
remaining at 0.5 h [4]: 33%
pIC50 (Prostacyclin receptor [1]): 6.25
pIC50 (Prostacyclin receptor [2]): 7.18

CC(=O)Nc1cccc(-c2ccc(Cc3ocnc3C(=O)N[C@H]3C[C@@H]3c3ccccc3)cc2)c1
pIC50 (Prostacyclin receptor [1]): 6.48
pIC50 (Prostacyclin receptor [2]): 6.45

CNC(=O)c1ncoc1Cc1ccc(-c2cccc(NC(C)=O)c2)cc1
pIC50 (Prostacyclin receptor [1]): 4.91
pIC50 (Prostacyclin receptor [2]): 5.48

CC(=O)Nc1cccc(-c2ccc(Cc3ocnc3C(=O)NCCN(C)C)cc2)c1
pIC50 (Prostacyclin receptor [1]): 4.47
pIC50 (Prostacyclin receptor [2]): 5.48

CC(=O)Nc1cccc(-c2ccc(Cc3ocnc3C(=O)N[C@@H](Cc3ccccc3)C(=O)O)cc2)c1
pIC50 (Cytochrome P450 1A2): < 4.70
pIC50 (Cytochrome P450 2D6): < 4.70
remaining at 0.5 h [3]: 100%
pIC50 (Cytochrome P450 2C9): 5.29
inhibition at 20 µM (hERG (KCNH2)): 5%
pIC50 (Cytochrome P450 3A4): < 4.70
pIC50 [5]: 4.49
Papp [6]: 5.5 ×10⁻⁶ cm/s
pIC50 [7]: 4.62
pIC50 (Cytochrome P450 2C19): < 4.70
remaining at 0.5 h [4]: 91%
pIC50 (Prostacyclin receptor [1]): 6.32
pIC50 (Prostacyclin receptor [2]): 7.80

CC(=O)Nc1cccc(-c2ccc(Cc3ocnc3C(=O)NCCc3cccnc3)cc2)c1
pIC50 (Prostacyclin receptor [1]): 5.31
pIC50 (Prostacyclin receptor [2]): 6.13

CC(=O)Nc1cccc(-c2ccc(Cc3ocnc3C(=O)NC(C)c3ccccc3)cc2)c1 (racemic)
pIC50 (Prostacyclin receptor [1]): 5.91
pIC50 (Prostacyclin receptor [2]): 6.56

CC(=O)Nc1cccc(-c2ccc(Cc3ocnc3C(=O)NCC(C)c3ccccc3)cc2)c1 (racemic)
pIC50 (Prostacyclin receptor [1]): 7.11
